We go through 10 compounds from ChEMBL document CHEMBL1137679, “Synthesis and antibacterial activity of some new 2,3-dimethoxy-3-hydroxy-2-(1-phenyl-3-aryl-4-pyrazolyl)chromanones” (2009).

Values after ≈ are worked out from the molar mass of the structure shown. Active and inactive are the calls of the source.

Holding throughout (type): functional
Experiment [1] concerns Pseudomonas aeruginosa. The experiment can be described thus: Antimicrobial activity against Pseudomonas aeruginosa MTCC 3541 after 24 hrs by agar dilution assay. The following applies: MTCC 3541, 24 h. The gist of the method: (§1)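 Agar dilution MIC following NCCLS. Cultures streaked on soyabean casein digest agar overnight at 37 °C, suspended to 0.5 McFarland, then diluted 10-fold (1.2 × 10⁷ CFU/ml). DMSO stocks diluted and added to molten Mueller-Hinton agar, final concentrations 64 down to 0.12 by twofold steps. Plates surface-inoculated, incubated 35 °C for 24 h. MIC is lowest concentration with no visible growth.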
(In agar dilution, organisms are placed on agar that contains the substance at set levels.)

Experiment [2] relates to Salmonella enterica subsp. enterica serovar Typhi str. CT18. In words: Antimicrobial activity against Salmonella typhi MTCC 733 at 1 mg/ml after 24 hrs by agar diffusion assay. The following applies: for zone of inhibition at 1000 µg/mL: MTCC 733, 24 h, read-out: DIZ. The gist of the method:
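Well diffusion in MHA (pH 7.4) seeded with 24-h culture adjusted to 0.5 McFarland (1.5 × 10⁸ CFU/ml). Wells of 6 mm received 50 µl of 1 mg/ml DMSO solution; DMSO served as negative control. Incubated 35 °C, 24 h. Mean of three replicates.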
Background: Agar diffusion results depend on both activity and mobility in agar.

Experiment [3] has as its system Bacillus pumilus. In words: Antimicrobial activity against Bacillus pumilus MTCC 1456 after 24 hrs by agar dilution assay. Conditions: MTCC 1456, 24 h. The method, boiled down: as §1
Experiment [4] concerns Staphylococcus aureus. The experiment can be described thus: Antimicrobial activity against Staphylococcus aureus MTCC 3160 at 1 mg/ml after 24 hrs by agar diffusion assay. The following applies: MTCC 3160, 24 h, read-out: DIZ. The gist of the method: (§2)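 Agar well diffusion. 24-h cultures adjusted to 0.5 McFarland (1.5 × 10⁸ CFU/ml), mixed into molten cooled Mueller-Hinton agar (pH 7.4) and poured. 6 mm wells punched, each loaded with 50 µl of 1 mg/ml DMSO solution. DMSO as negative control, antibiotics as positive controls. Plates incubated 35 °C for 24 h. Mean of three replicates.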

Experiment [5] relates to Staphylococcus epidermidis. In words: Antimicrobial activity against Staphylococcus epidermidis MTCC 2639 after 24 hrs by agar dilution assay. Conditions: MTCC 2639, 24 h. The method, boiled down:
as §1

For experiment [6], the system named is Staphylococcus aureus. In words: Antimicrobial activity against Staphylococcus aureus MTCC 3160 after 24 hrs by agar dilution assay. The following applies: MTCC 3160, 24 h. The method, boiled down: as §1
For experiment [7], the system named is Salmonella enterica subsp. enterica serovar Typhi str. CT18. The experiment can be described thus: Antimicrobial activity against Salmonella typhi MTCC 733 after 24 hrs by agar dilution assay. Conditions: MTCC 733, 24 h.
For experiment [8], the system named is Bacillus pumilus. In words: Antimicrobial activity against Bacillus pumilus MTCC 1456 at 1 mg/ml after 24 hrs by agar diffusion assay. The following applies: for zone of inhibition at 1000 µg/mL: MTCC 1456, 24 h, read-out: DIZ. The gist of the method:
as §2

Experiment [9] relates to Staphylococcus epidermidis. In words: Antimicrobial activity against Staphylococcus epidermidis MTCC 2639 at 1 mg/ml after 24 hrs by agar diffusion assay. Conditions: for zone of inhibition at 1000 µg/mL: MTCC 2639, 24 h, read-out: DIZ. The gist of the method:
as §2

In experiment [10] the test system is Pseudomonas aeruginosa. In words: Antimicrobial activity against Pseudomonas aeruginosa MTCC 3541 at 1 mg/ml after 24 hrs by agar diffusion assay. Conditions: for zone of inhibition at 1000 µg/mL: MTCC 3541, 24 h, read-out: DIZ. The method, boiled down:
as §2

In the case of `COc1ccc(-c2nn(-c3ccccc3)cc2C2(OC)Oc3ccccc3C(=O)C2(O)OC)cc1` (centres undefined), the MIC in experiment [1] is > 64 µg/mL; in experiment [3], > 64 µg/mL; in [5], > 64 µg/mL; in [6] it was 16 µg/mL (≈ 33.9 µM); in [7], > 64 µg/mL. Besides, the “diameter of the inhibition zone (DIZ)” value in experiment [2], in [8], in [9] and in experiment [10] was “inactive” throughout. Moreover, the zone of inhibition at 1000 µg/mL in experiment [4] came out at 18 mm.
For the compound `CO/N=C(\C(=O)N[C@@H]1C(=O)N2C(C(=O)OC(C)OC(C)=O)=C(COC(N)=O)CS[C@H]12)c1ccco1` (some centres undefined) [CEFUROXIME AXETIL], the MIC is > 16 µg/mL in [1]; > 16 µg/mL in experiment [3]; 8 µg/mL (≈ 15.7 µM) in experiment [5]; 8 µg/mL (≈ 15.7 µM) in experiment [6]; 8 µg/mL (≈ 15.7 µM) in [7].
Turning to `COC1(O)C(=O)c2ccccc2OC1(OC)c1cn(-c2ccccc2)nc1-c1ccc(Br)cc1` (centres undefined), the MIC in experiment [1] was > 64 µg/mL; in experiment [3] it was > 64 µg/mL; in experiment [5], > 64 µg/mL; in experiment [6], 64 µg/mL (≈ 123 µM); in experiment [7], > 64 µg/mL. The “diameter of the inhibition zone (DIZ)” value in experiment [2], in experiment [8], in experiment [9] and in [10] was “inactive” throughout. In addition, the zone of inhibition at 1000 µg/mL in [4] amounted to 10.3 mm.
`COC1(O)C(=O)c2ccccc2OC1(OC)c1cn(-c2ccccc2)nc1-c1ccc(F)cc1` (centres undefined): the minimum inhibitory concentration (MIC) is 8 µg/mL (≈ 17.4 µM) in experiment [1]; 64 µg/mL (≈ 139 µM) in [3]; 64 µg/mL (≈ 139 µM) in experiment [5]; 4 µg/mL (≈ 8.69 µM) in experiment [6]; 8 µg/mL (≈ 17.4 µM) in experiment [7]. Also, the zone of inhibition at 1000 µg/mL in experiment [2] turned out to be 18.2 mm; in experiment [4], 23 mm; in [8], 10.1 mm; in experiment [9], 12.1 mm; in experiment [10] it was 22.2 mm.
Take `COC1(O)C(=O)c2ccccc2OC1(OC)c1cn(-c2ccccc2)nc1-c1ccccc1` (centres undefined): the minimum inhibitory concentration (MIC) in experiment [1] is > 64 µg/mL; in [3] it was > 64 µg/mL; in experiment [5] it was > 64 µg/mL; in experiment [6], 16 µg/mL (≈ 36.2 µM); in experiment [7], > 64 µg/mL. The “diameter of the inhibition zone (DIZ)” value in experiment [2], in experiment [8], in experiment [9] and in [10] was “inactive” in each case. The zone of inhibition at 1000 µg/mL in [4] came to 18.1 mm.
As for `COC1(O)C(=O)c2ccccc2OC1(OC)c1cn(-c2ccccc2)nc1-c1ccc([N+](=O)[O-])cc1` (centres undefined), the minimal inhibitory concentration (MIC) in [1] came to 16 µg/mL (≈ 32.8 µM); in experiment [3], 32 µg/mL (≈ 65.6 µM); in experiment [5] it was 8 µg/mL (≈ 16.4 µM); in experiment [6], 2 µg/mL (≈ 4.1 µM); in experiment [7], 8 µg/mL (≈ 16.4 µM). Further, the zone of inhibition at 1000 µg/mL turned out to be 20.6 mm in [2]; 26 mm in experiment [4]; 15.8 mm in experiment [8]; 18.5 mm in experiment [9]; 16.6 mm in experiment [10].
As for `CC(=O)NC[C@H]1CN(c2ccc(N3CCOCC3)c(F)c2)C(=O)O1` [LINEZOLID], the MIC in experiment [1] was < 16 µg/mL; in [3], 4 µg/mL (≈ 11.9 µM); in experiment [5], < 16 µg/mL; in experiment [7] it was 8 µg/mL (≈ 23.7 µM).
As to `COC1(O)C(=O)c2ccccc2OC1(OC)c1cn(-c2ccccc2)nc1-c1ccc(C)cc1` (centres undefined), the MIC in experiment [1] was > 64 µg/mL; in experiment [3] it was > 64 µg/mL; in [5] it was 64 µg/mL (≈ 140 µM); in [6], 32 µg/mL (≈ 70.1 µM); in experiment [7] it was > 64 µg/mL. Also, the “diameter of the inhibition zone (DIZ)” value in experiment [2], in [8] and in experiment [10] was “inactive” in each case. For the same compound, the zone of inhibition at 1000 µg/mL stood at 16.1 mm in experiment [4] and 12.6 mm in experiment [9].
As to `N[C@@H](C(=O)N[C@@H]1C(=O)N2C(C(=O)O)=C(Cl)CS[C@H]12)c1ccccc1` [CEFACLOR ANHYDROUS], the MIC in [1] was < 16 µg/mL; in [3] it was 8 µg/mL (≈ 21.8 µM); in [5], 2 µg/mL (≈ 5.44 µM); in experiment [6], 2 µg/mL (≈ 5.44 µM); in experiment [7] it was 8 µg/mL (≈ 21.8 µM).
On to `COC1(O)C(=O)c2ccccc2OC1(OC)c1cn(-c2ccccc2)nc1-c1ccc(Cl)cc1` (centres undefined), for which the MIC was 32 µg/mL (≈ 67.1 µM) in [1]; > 64 µg/mL in [3]; 16 µg/mL (≈ 33.5 µM) in experiment [5]; 8 µg/mL (≈ 16.8 µM) in experiment [6]; > 64 µg/mL in experiment [7]. In addition, the “diameter of the inhibition zone (DIZ)” value in experiment [2] and in [8] was “inactive” in each case. The values for the zone of inhibition at 1000 µg/mL in [4], in experiment [9] and in experiment [10] were 20.4 mm, 16.7 mm and 14.7 mm, respectively.

By MIC is commonly meant the smallest concentration in the dilution series that meets the test's criterion for growth inhibition. A high value points to a need for much substance.
